Assay results from ChEMBL document CHEMBL4619720, “Synthesis and biological evaluation of new antioxidant and antiproliferative chalcogenobiotin derivatives for bladder carcinoma treatment” (Bioorg Med Chem, 2020).
The source made the active and inactive calls. No cut-off for these calls is given here.

How the values were obtained:
[1] = Cytotoxicity against CHOK1 cells assessed as inhibition of cell growth at 12.5 uM after 24 hrs by MTT assay relative to control; type: cell-based, Cricetulus griseus; details: chinese hamster, CHO-K1 cells
Method in brief: (§1)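 CHO-K1 cells exposed to 0.4–50 µM for 24 and 48 h, then MTT reduction assay. Growth inhibition relative to control; IC50 by nonlinear regression; three independent experiments.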

[2] = Antioxidant activity assessed as inhibition of Fe(II)-induced lipid peroxidation after 30 mins by TBARS assay; type: functional
Method in brief: (§2)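 Lipid peroxidation system: phosphatidylcholine 0.4 mg, FeSO4 55 µM, Tris-HCl pH 7.4 and compound (final 0–200 µM), 30 min at 37 °C. Then acetic acid buffer pH 3.4 plus 0.22% thiobarbituric acid, 1 h at 100 °C, n-butanol extraction of pink chromogen. IC50 from concentration curves; α-tocopherol and diphenyl diselenide as references; three independent experiments.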

[3] = Antioxidant activity assessed as inhibition of Fe(II)-induced lipid peroxidation at 200 uM after 30 mins by TBARS assay; type: functional; method in brief: as §2
[4] = Antioxidant activity assessed as half life of GPx-like activity to decompose hydrogen peroxide at 55 uM measured for 20 mins by spectrophotometer method
5637 [5] = assay: Antiproliferative activity against human 5637 cells assessed as inhibition of cell growth at 0.4 uM to 50 uM after 24 hrs by MTT assay; type: functional, cell-based
Method in brief: (§3)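 Human bladder carcinoma 5637 cells, grown in DMEM with 10% FBS at 37 °C under 5% CO2, were seeded at 2 × 10^4 cells/well and cultured 24 h. Medium was then replaced with compound in DMEM/FBS, DMSO ≤0.5%, for 24 or 48 h. MTT was added for 3 h, formazan dissolved in DMSO, and OD read at 492 nm. Inhibition % = [1 − Abs treated/Abs control] × 100; three independent experiments.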

CHO-K1 [6] = assay: Cytotoxicity against CHOK1 cells assessed as inhibition of cell growth at 0.4 uM to 50 uM after 48 hrs by MTT assay; type: cell-based, Cricetulus griseus; details: chinese hamster, cho-k1, 48 h; method in brief: as §1
5637 [7] = assay: Antiproliferative activity against human 5637 cells assessed as inhibition of cell growth at 0.4 uM to 50 uM after 48 hrs by MTT assay; type: functional, cell-based; method in brief: as §3
CHO-K1 [8] = assay: Cytotoxicity against CHOK1 cells assessed as inhibition of cell growth at 0.4 uM to 50 uM after 24 hrs by MTT assay; type: cell-based, Cricetulus griseus; details: chinese hamster, cho-k1, 24 h; method in brief: as §1
[9] = Toxicity in Swiss mouse assessed as increase in aspartate aminotransferase level in plasma at 100 umol/kg, sc administration and measured for 7 days; type: organism-based; details: in vivo, 168 h
Method in brief: (§4)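 Adult male Swiss mice (25–30 g), n = 4 per group, given a single subcutaneous dose of 100 µmol/kg or DMSO 1 mL/kg. Monitored by closed-circuit TV for 168 h, with body weight, food and water intake recorded daily. Killed by decapitation at day 7; blood urea, creatinine, AST, ALT and alkaline phosphatase measured.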

[10] = Toxicity in Swiss mouse assessed as urea level in plasma at 100 umol/kg, sc administration and measured for 7 days; type: organism-based; details: in vivo, 168 h; method in brief: as §4
[11] = Toxicity in Swiss mouse assessed as effect on alkaline phosphatase activity at 100 umol/kg, sc administration and measured for 7 days; type: organism-based; details: in vivo, 168 h; method in brief: as §4
5637 [12] = assay: Antiproliferative activity against human 5637 cells assessed as inhibition of cell growth at 0.4 uM to 50 uM by MTT assay; type: functional, cell-based; details: TDE = time-dependent effect
Method in brief: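 5637 bladder carcinoma cells in DMEM/10% FBS at 37 °C, 5% CO2, log phase, seeded 2 × 10^4 per well for 24 h. Compound exposure 0.4–50 µM for 24 or 48 h, DMSO ≤0.5%. MTT (5 mg/mL in PBS) 3 h at 37 °C, formazan dissolved in DMSO, read at 492 nm. Inhibition % = [1 − Abs treated/Abs control] × 100; IC50 by nonlinear regression; three independent experiments.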

5637 [13] = assay: cells; details: Homo sapiens, 5637, 48 h
[14] = Toxicity in Swiss mouse assessed as creatinine level in plasma at 100 umol/kg, sc administration and measured for 7 days; type: organism-based; details: in vivo, 168 h; method in brief: as §4
5637 [15] = assay: cells; details: Homo sapiens, 5637, 24 h
[16] = Antioxidant activity assessed as DPPH radical scavenging activity at 1 mM for 180 mins measured every 30 mins relative to control; type: functional
Method in brief: (§5)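 Test compounds mixed with 0.3 mM DPPH in ethanol; single-point screen at 1 mM, time course at final 500 µM. Absorbance at 518 nm read every 30 min over 180 min. Positive controls were BHT (final 500 µM) and diphenyl diselenide (final 2 mM); t1/2 is the time to scavenge 50% of DPPH. DMSO vehicle; three independent experiments.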

CHO-K1 [17] = assay: Cytotoxicity against CHOK1 cells assessed as inhibition of cell growth after 24 hrs by MTT assay relative to control; type: cell-based; details: Cricetulus griseus, CHO-K1, 24 h; method in brief: as §1
CHO-K1 [18] = assay: Cytotoxicity against CHOK1 cells assessed as inhibition of cell growth after 48 hrs by MTT assay relative to control; type: cell-based; details: Cricetulus griseus, CHO-K1, 48 h; method in brief: as §1
[19] = Antioxidant activity assessed as GPx-like activity to decompose hydrogen peroxide at 450 uM measured for 20 mins by spectrophotometer method; type: functional
Method in brief: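 GPx-mimic assay with thiophenol replacing glutathione. Ethanol, thiophenol 2.5 mM and compound (final 0–450 µM; t1/2 also taken at 55 µM) or DMSO blank, started with H2O2 2.3 mM. […] followed at 305 nm for 20 min. Ebselen and diphenyl diselenide at 55 µM as references; three independent experiments.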

[20] = Antioxidant activity assessed as half life of DPPH radical scavenging activity at 500 uM for 180 mins measured every 30 mins relative to control; type: functional; method in brief: as §5
[21] = Toxicity in Swiss mouse assessed as effect on alanine aminotransferase level at 100 umol/kg, sc administration and measured for 7 days; type: organism-based; details: in vivo, 168 h; method in brief: as §4
[22] = Cytotoxicity against human leukocytes assessed as reduction in cell viability at 100 uM after 3 hrs by Trypan blue exclusion assay
Method in brief: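 Leukocytes isolated from heparinized venous blood of healthy donors, 2 × 10^6/mL. Incubated 3 h in Hank's buffer with 10% human plasma containing DMSO (0.5%), compounds (100 µM) or t-butyl hydroperoxide (1 mM) as positive control. Three independent experiments.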

5637 [23] = assay: Cell cycle arrest in human 5637 cells assessed as accumulation at S-phase at 12.5 uM after 24 hrs by propidium-iodide staining based flow cytometry; type: functional
Method in brief: (§6)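 5637 cells treated 24 h at 12.5 µM alongside untreated controls. DNA content measured by propidium iodide staining and flow cytometry. Triplicate treatments; analysis by two-way ANOVA with t-tests, p < 0.05.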

[24] = Toxicity in Swiss mouse assessed as survival rate at 100 umol/kg, sc administration and measured for 7 days; type: organism-based; details: in vivo, 168 h; method in brief: as §4
5637 [25] = assay: Cell cycle arrest in human 5637 cells assessed as accumulation at G2/M phase at 12.5 uM after 24 hrs by propidium-iodide staining based flow cytometry; type: functional; method in brief: as §6
[26] = Cytotoxicity against human leukocytes assessed as reduction in cell viability at 1 mM after 3 hrs by Trypan blue exclusion assay; details: 1000 µM

`CCCCCCC[Te]c1ccccc1` gave an inhibition at 24 h, 12.5 µM [1] of 50%.

In the case of `Cc1c(C)c2c(c(C)c1O)CC[C@@](C)(CCC[C@H](C)CCC[C@H](C)CCCC(C)C)O2` [ALPHA-TOCOPHEROL], the IC50 [2] is reported as 60.3 µM and the inhibition [3] is reported as “Active”.

In the case of `O=c1c2ccccc2[se]n1-c1ccccc1`, the T1/2 [4] is reported as 56 min.

With `O=C(O)CCCC[C@@H]1SC[C@@H]2NC(=O)N[C@@H]21` [BIOTIN] the inhibition 5637 [5] was “inactive”, the Activity (CHO-K1 [6]) was “Non-Toxic” and the inhibition 5637 [7] was “inactive”. For the same molecule, the Activity (CHO-K1 [8]) was “Non-Toxic”.

In the case of `O=C1N[C@H]2[C@H](CS[C@H]2CCCCC(=O)OCCCC[Te]c2ccccc2)N1`, the Activity [9] is reported as “Toxic”, the Activity [10] is reported as “Non-Toxic” and the Activity [11] is reported as “Non-Toxic”. For the same molecule, the inhibition 5637 [12] was “Tde”, the IC50 5637 [13] was 4.73 µM and the Activity [14] was “Non-Toxic”. It also gave an IC50 5637 [15] of 5.8 µM, an Activity [16] of 50% and an IC50 (CHO-K1 [17]) of 70 µM. The IC50 (CHO-K1 [18]) was 34.2 µM, the Activity [19] was “Active” and the T1/2 [20] was 18 min. For the same molecule, the Activity [21] was “Non-Toxic”, the Activity [22] was “Non-Toxic” and the Activity 5637 [23] was “Active”. The IC50 [2] was 5 µM, the T1/2 [4] was 15.8 min and the Activity [24] was “Non-Toxic”. The inhibition [3] was “Active”.

In the case of `Cc1ccc([Se]CCCCOC(=O)CCCC[C@@H]2SC[C@@H]3NC(=O)N[C@@H]32)cc1`, the inhibition 5637 [5] is reported as “inactive” and the inhibition 5637 [7] is reported as “inactive”.

For `O=C1N[C@H]2[C@H](CS[C@H]2CCCCC(=O)OCCCC[Se]c2ccc(Cl)cc2)N1`, the inhibition 5637 [5] was “inactive” and the inhibition 5637 [7] was “inactive”.

In the case of `O=C1N[C@H]2[C@H](CS[C@H]2CCCCC(=O)OCCCCC[Te]c2ccccc2)N1`, the inhibition 5637 [12] is reported as “Tde”, the IC50 5637 [13] is reported as 6.71 µM and the Activity 5637 [25] is reported as “Active”. For the same molecule, the IC50 5637 [15] was 7.63 µM, the Activity [16] was 50% and the Activity [19] was “Active”. For the same molecule, the T1/2 [20] was 23 min, the Activity [22] was “Non-Toxic” and the IC50 [2] was 1.33 µM. The T1/2 [4] was 38.9 min and the inhibition [3] was “Active”.

In the case of `CC(C)(C)OO` [TERT-BUTYL HYDROPEROXIDE], the Activity [26] is reported as “Toxic”.

With `c1ccc([Se][Se]c2ccccc2)cc1` the Activity [19] was “Active”, the T1/2 [20] was > 180 min and the IC50 [2] was 248 µM. For the same molecule, the T1/2 [4] was 120 min and the inhibition [3] was “Active”.

For `COc1ccc([Se]CCCCOC(=O)CCCC[C@@H]2SC[C@@H]3NC(=O)N[C@@H]32)cc1`, the inhibition 5637 [5] was “inactive” and the inhibition 5637 [7] was “inactive”.

For `O=C1N[C@H]2[C@H](CS[C@H]2CCCCC(=O)OCCCC[Se]c2ccccc2)N1`, the inhibition 5637 [5] was “inactive” and the inhibition 5637 [7] was “inactive”.

With `Cc1cc(C(C)(C)C)c(O)c(C(C)(C)C)c1` the T1/2 [20] was 20.7 min.
